Assay: Toxicity liver stage against HepG2, at 10uM
Assay type: cell-based
Design: test concentration 10 uM, cell line HepG2-A16-CD81EGFP
Details: human, HepG2-A16-CD81EGFP cells; read-out: INHIBITION
Summary of the method: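 Uninfected HepG2-A16-CD81EGFP cells, 3 × 10^3 per well, 1536-well, plated on prespotted compound at 10 μM final, parasite-free screening media added to match infected plates; puromycin 10 μM positive, DMSO 0.5% negative; run in parallel with 48 h PbLuc assay at 37 °C, 5% CO2; viability by CellTiter-Glo luminescence, normalized to controls.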

CC(C)(C)NC(=O)COc1ccc(CNCc2ccccn2)cc1
cytotoxicity at 10 µM: -11.5%

COc1ccc(CN[C@@H]2CO[C@H](CNC(=O)NC(C)C)[C@H]2O)cc1
cytotoxicity at 10 µM: -4.7%

Cc1nn(-c2ccccc2Cl)c(C)c1CCC(=O)NCCS(C)(=O)=O
cytotoxicity at 10 µM: 2.78%

O=C1CCNc2ccc(F)cc2CN1Cc1ccccc1
cytotoxicity at 10 µM: -3.03%

O=C(CNC(=O)N1CCc2c([nH]c3ccc(Cl)cc23)C1)NC1CCCC1
cytotoxicity at 10 µM: -2.91%

O=C(COc1coc(CN2CCCC2)cc1=O)Nc1ccc(Cl)c(Cl)c1
cytotoxicity at 10 µM: 0.0723%

Cc1cc(-c2nn3c(C4CC4)nnc3s2)on1
cytotoxicity at 10 µM: -2.37%

O=C(NC1CC(=O)N(C2CC2)C1)c1cccs1 (stereo not drawn)
cytotoxicity at 10 µM: 17.5%

COCCN(Cc1ccoc1)C(=O)c1c(F)cccc1F
cytotoxicity at 10 µM: 10.6%

COc1nn(C)cc1C(=O)NCC(OC)c1ccccc1C (stereo not drawn)
cytotoxicity at 10 µM: -8.32%

Cc1nc(-c2cnn(C)c2)nc2c1CN(C(=O)c1cccn1C)CC2
cytotoxicity at 10 µM: 4.87%

O=C1CC2(CCN(c3nncs3)C2)CN1c1cccc(F)c1 (stereo not drawn)
cytotoxicity at 10 µM: -3.36%

CO[C@H]1CC[C@H]2[C@H]1OCCN2C(=O)c1ccc(C)nc1
cytotoxicity at 10 µM: -141%

Cc1cs/c(=N\C(=O)Cn2nc(N3CCC(C)CC3)ccc2=O)[nH]1
cytotoxicity at 10 µM: 1.34%

O=S(=O)(Nc1cnn(C2CCOCC2)c1)c1ccc(F)c(F)c1
cytotoxicity at 10 µM: 6.04%

O=C(NCCC1=CCCCC1)C1CCCN(c2ccc3nncn3n2)C1 (stereo not drawn)
cytotoxicity at 10 µM: 4.01%

CCN(c1ccc(C(=O)NCCCN2CCCC2)cc1)S(=O)(=O)CC
cytotoxicity at 10 µM: -3.29%

COc1ccc2nnc(C(=O)NCC3CCCC3)nc2c1
cytotoxicity at 10 µM: -3.35%

CC(=O)N1CCOC(CCc2cc(-c3c(C)noc3C)ncn2)C1 (stereo not drawn)
cytotoxicity at 10 µM: -1.98%

Cc1noc(C)c1-c1cc(CCC2CN(C(=O)CN)CCO2)ncn1 (stereo not drawn)
cytotoxicity at 10 µM: 2.89%

CCC(=O)N1CCCC1c1n[nH]cc1-c1ccccc1F (stereo not drawn)
cytotoxicity at 10 µM: -3.02%

COCC(=O)N1CCC([C@@H]2C[C@H](C(F)(F)F)n3nc(C)cc3N2)CC1
cytotoxicity at 10 µM: -33.6%

CC(=O)N1CCC(C(=O)N2CCCC(Cc3ccccn3)C2)CC1 (stereo not drawn)
cytotoxicity at 10 µM: 6.97%

CC(=O)N1CCC(c2cc(Nc3ncccn3)nc(C)n2)C1 (stereo not drawn)
cytotoxicity at 10 µM: -27.7%

CC(=O)N1CCN(C(C)C)CC(COc2ccccc2)C1 (stereo not drawn)
cytotoxicity at 10 µM: -28.8%

NC(=O)C1(c2cnccn2)CCCN1Cc1ccc(Cl)c(F)c1 (stereo not drawn)
cytotoxicity at 10 µM: -4%

CCNC(=O)c1cccc(CNC(=O)c2cnc(C(C)(C)C)s2)c1
cytotoxicity at 10 µM: -0.969%

c1cnn(CC2CN(c3ncnc4c3CCC4)CCO2)c1 (stereo not drawn)
cytotoxicity at 10 µM: 31.2%

O=C(COC1CCCC1)N1CCC(C(O)c2ccc(F)cc2)CC1 (stereo not drawn)
cytotoxicity at 10 µM: 6.62%

COc1ccc(C2CCCN2c2cnc3ccccc3n2)c(OC)c1 (stereo not drawn)
cytotoxicity at 10 µM: 7.54%

COc1ccc(Cl)cc1NCC(=O)N(Cc1cccnc1)C1CC1
cytotoxicity at 10 µM: 11.8%

CC(C)(NCCOc1ccc(CC#N)cc1)c1nccs1
cytotoxicity at 10 µM: -3.25%

CC(=O)N1CCC(NC(=O)CN2CCCc3c(C)ccc(F)c32)CC1
cytotoxicity at 10 µM: -5.82%

CN1CCN(CCOc2ccc(NC(=O)c3ccoc3)cc2)CC1
cytotoxicity at 10 µM: -2.09%

O=C(c1sccc1Br)N1CCOCC1
cytotoxicity at 10 µM: -2.34%

CC(=O)NCCCNC(=O)N(C)C(C)Cc1ccc(Cl)cc1 (stereo not drawn)
cytotoxicity at 10 µM: 0.866%

COc1cccc(CN(C)Cc2c(C)noc2C)c1OC
cytotoxicity at 10 µM: 8.82%

c1csc(-c2nc(CN3CCN(c4cnccn4)CC3)co2)c1
cytotoxicity at 10 µM: -5.67%

CCc1nsc(N2CCOC3(CCCC3)C2)n1
cytotoxicity at 10 µM: 6.05%

COc1cc2c(cc1OC)CN(C(=O)Cn1nc(C)cc1C)CC2
cytotoxicity at 10 µM: 1.29%

O=C1CC[C@H](C(=O)N(Cc2cccc(Br)c2)C2CC2)N1
cytotoxicity at 10 µM: 7.24%

CC(C)(C)c1n[nH]c(C2CN(Cc3ncc[nH]3)CCO2)n1 (stereo not drawn)
cytotoxicity at 10 µM: 3.01%

CC(=O)N(C)C1CCN(C(=O)NCCc2cc(F)ccc2F)CC1
cytotoxicity at 10 µM: -7.76%

CCN(C(=O)CN1CCn2c(C)nnc2C1)C1=CCCCC1
cytotoxicity at 10 µM: 13.4%

Cc1c(NCCCOc2cccc(C#N)c2)cccc1C(N)=O
cytotoxicity at 10 µM: -0.572%

Cc1nc(CN2CCC(c3nc4cc(Cl)ccc4o3)CC2)oc1C
cytotoxicity at 10 µM: -8.56%

COC(=O)CNC(=O)C1CCN(S(C)(=O)=O)CC1
cytotoxicity at 10 µM: 2.91%

O=C(NCc1ccccc1F)N1CCCCC1C1OCCO1 (stereo not drawn)
cytotoxicity at 10 µM: 2.01%

O=C(CCNC(=O)c1cccc(OC(F)F)c1)Nc1cccnc1
cytotoxicity at 10 µM: 0.258%

Cc1nc(C)n(CC2CN(CCc3cccs3)CCO2)n1 (stereo not drawn)
cytotoxicity at 10 µM: 7.12%

CSC1(CNc2ccc(Br)cn2)CCOCC1
cytotoxicity at 10 µM: -9.99%

Cc1nc(C2(NCc3cccc(F)c3F)CCCCC2)no1
cytotoxicity at 10 µM: 0.749%

CCC(NC(=O)NCc1cccc(N(C)C)n1)c1cccs1 (stereo not drawn)
cytotoxicity at 10 µM: 17.9%

CN1CCC(NC(=O)Nc2ccc(Cl)c(F)c2)C1=O (stereo not drawn)
cytotoxicity at 10 µM: -136%

CCC(C)Oc1cc(C(=O)Nc2nccs2)ccn1 (stereo not drawn)
cytotoxicity at 10 µM: -6.19%

O=C(CCc1ccc(Br)cc1)NCCc1nnc[nH]1
cytotoxicity at 10 µM: 2.7%

CC(CO)NC(=O)c1ccc(NCc2ccc(F)c(F)c2)cc1 (stereo not drawn)
cytotoxicity at 10 µM: -5.89%

CC(C)NC(=O)C(C)S(=O)(=O)c1cc2c(cc1Cl)OCCO2 (stereo not drawn)
cytotoxicity at 10 µM: -3.25%

COCCN1CC=C(c2cccc(OC)c2)CC1
cytotoxicity at 10 µM: 6.45%

CC(CCc1ccccc1)N1CCC(C(=O)Nc2ccccn2)CC1 (stereo not drawn)
cytotoxicity at 10 µM: 13.5%

Cc1ccc(NC(=O)NCCc2cnn(C)c2)c(N(C)C)n1
cytotoxicity at 10 µM: 13.4%

Cc1ccccc1CNC(=O)CNc1ccc(OC2CCOC2)cc1 (stereo not drawn)
cytotoxicity at 10 µM: 2.77%

O=C(c1ccc2c(c1)[nH]c(=O)n2C1CCCC1)N1CCSCC1
cytotoxicity at 10 µM: -42.3%

CCOc1ccc(C(=O)N(Cc2cnn(C)c2)C(C)C)cc1
cytotoxicity at 10 µM: 13.4%

Cn1ccc(C(=O)NCc2ccc(Cn3ccnc3)cc2)cc1=O
cytotoxicity at 10 µM: 3.32%

CC(C)(NS(C)(=O)=O)c1nc(-c2ccc(F)c(F)c2)no1
cytotoxicity at 10 µM: -1.49%

CCCC(C)NC(=O)c1ccc(-c2ccco2)[nH]c1=O (stereo not drawn)
cytotoxicity at 10 µM: -20%

CC(NC1(CNC(=O)CC(C)(C)C)CCOCC1)c1ccccc1 (stereo not drawn)
cytotoxicity at 10 µM: 8.57%

CN(CCNC(=O)N1CCN(Cc2ccon2)CC1)c1ccccc1
cytotoxicity at 10 µM: 22.2%

Cc1nn(C)c(C)c1C1COCCN1c1ncnc2sccc12 (stereo not drawn)
cytotoxicity at 10 µM: 2.84%

CCc1nc(CC(=O)Nc2cnn(CC3CCCO3)c2)cs1 (stereo not drawn)
cytotoxicity at 10 µM: -3.11%

CCOc1ccc(CN(C)C(=O)NC(C)c2nncn2C)cc1 (stereo not drawn)
cytotoxicity at 10 µM: 8.62%

Cc1n[nH]c(C2CN(C(=O)CCc3ccsc3)CCO2)n1 (stereo not drawn)
cytotoxicity at 10 µM: -5.15%

CN(C)C(=O)Cc1nc(CN2CCCCC2Cn2cccn2)cs1 (stereo not drawn)
cytotoxicity at 10 µM: 6.04%

NC(=O)c1ccc(CN2CCCC(O)C2)cc1 (stereo not drawn)
cytotoxicity at 10 µM: 0.459%

COCC1CN(C(=O)c2ccc(C)o2)Cc2nccn2C1 (stereo not drawn)
cytotoxicity at 10 µM: -97.1%

O=C(C1CCCN(C2CCOCC2)C1)N1CCc2ncccc2C1 (stereo not drawn)
cytotoxicity at 10 µM: 4.21%

COC(=O)c1ccc(C(=O)N2CCCC(Nc3ccc(F)cc3)C2)cc1 (stereo not drawn)
cytotoxicity at 10 µM: 1.34%

COCCCC1(CO)CCCN(CCOC)C1 (stereo not drawn)
cytotoxicity at 10 µM: -1.87%

CCc1cnc(C)nc1NCCNc1nc(C)cc(=O)[nH]1
cytotoxicity at 10 µM: -9.01%

COC1CCCN(CCCc2cn[nH]c2)C1 (stereo not drawn)
cytotoxicity at 10 µM: 2.24%

Cc1ccc(CN(Cc2ccncc2)C2CCN(C)CC2)s1
cytotoxicity at 10 µM: 7.39%

O=C(CC1CCc2ccccc21)N1CCC(O)(Cn2ccnc2)CC1 (stereo not drawn)
cytotoxicity at 10 µM: 5.01%

COc1cccc(CN2CCCC3(CCN(C(CO)CO)C3)C2)c1 (stereo not drawn)
cytotoxicity at 10 µM: -5.96%

CO[C@@H]1c2ccccc2C2(CCN(C(=O)CNS(C)(=O)=O)CC2)[C@H]1O
cytotoxicity at 10 µM: 11.1%

c1ccc(-c2nc(CCNC3CCOC4(CCOCC4)C3)no2)cc1 (stereo not drawn)
cytotoxicity at 10 µM: 4.47%

CC(CN1CCOCC1)NC1CCN(Cc2cccc(O)c2)CC1 (stereo not drawn)
cytotoxicity at 10 µM: -0.683%

COc1ccc(CN2C[C@@H](CN(C)C)[C@@H](CO)C2)cc1CN1CCCC1
cytotoxicity at 10 µM: 4.59%

Cc1cccc(C(C(=O)NCCCc2nnc3ccccn23)N(C)C)c1 (stereo not drawn)
cytotoxicity at 10 µM: -7.88%

Cc1nc(CCCNC(=O)C2CC(=O)N(C(C)(C)C)C2)sc1C (stereo not drawn)
cytotoxicity at 10 µM: -6.86%

CCC(NC(=O)C1CCN(S(C)(=O)=O)CC1)c1ccc(OC)c(OC)c1 (stereo not drawn)
cytotoxicity at 10 µM: -6.69%

CN(C)C(=O)CN1CCN(Cc2coc(-c3cccc(F)c3)n2)CC1
cytotoxicity at 10 µM: -3.16%

Cc1cc(C)n(CC2CCCN2CC(=O)Nc2cc(C(C)C)no2)n1 (stereo not drawn)
cytotoxicity at 10 µM: 0.407%

COc1ccnc(N2CCN(CC(=O)N3CCOC(C)C3)CC2)n1 (stereo not drawn)
cytotoxicity at 10 µM: -5.4%

CC(C(=O)N1CCCN(c2ccccc2C#N)CC1)n1cccn1 (stereo not drawn)
cytotoxicity at 10 µM: -8.3%

COc1ccc(C2=CCN(C(=O)C3CCC3)CC2)cc1
cytotoxicity at 10 µM: -13.1%

CC(NC(=O)NCCCn1cccn1)c1ccc2c(c1)OCCCO2 (stereo not drawn)
cytotoxicity at 10 µM: -9.13%

Cc1nccn1C1CCCN(C(=O)CCCNc2ncccn2)C1 (stereo not drawn)
cytotoxicity at 10 µM: -6.42%

Cc1ccc(N2CCCC(NCC(=O)NC(C3CC3)C3CC3)C2)nn1 (stereo not drawn)
cytotoxicity at 10 µM: -2.8%

Cc1nn(C)c(Cl)c1C1CCCN1C(=O)c1cnc[nH]1 (stereo not drawn)
cytotoxicity at 10 µM: -2.11%

Cc1noc2ncc(C(=O)N(CC3CCOC3)C3CC3)cc12 (stereo not drawn)
cytotoxicity at 10 µM: -6.64%

Cc1nc(CNCC2CCCN2c2cccnn2)cs1 (stereo not drawn)
cytotoxicity at 10 µM: -6.26%

c1cnc(-c2nc(CNCCn3cccn3)cs2)nc1
cytotoxicity at 10 µM: -10.3%

CC(C(=O)NCCOc1cccc(Cl)c1)n1cncn1 (stereo not drawn)
cytotoxicity at 10 µM: -3.53%

CCOc1cc(/C=C/c2ncc(C(=O)O)s2)ccc1O
cytotoxicity at 10 µM: 0.241%

CS(=O)(=O)NC1CCCN(C(=O)NCc2cccnc2)C1 (stereo not drawn)
cytotoxicity at 10 µM: 1.59%

Cc1noc([C@@H]2C[C@@H]3CCN(CC4CC4)C[C@H]3O2)n1
cytotoxicity at 10 µM: -139%

COc1ccc(OCCNCc2c(C)nn(C)c2N(C)C)cc1
cytotoxicity at 10 µM: -6.63%

CCn1nc(C)cc1C(=O)N1CC[C@H](OC)[C@H]2CN(CC3CC3)C[C@H]21
cytotoxicity at 10 µM: -133%

Cn1nnc2c1CCN(Cc1ccoc1)C2COCc1ccccc1 (stereo not drawn)
cytotoxicity at 10 µM: -138%

CC1c2ncc(COc3cccnc3)n2CCN1C(=O)C1=CCCC1 (stereo not drawn)
cytotoxicity at 10 µM: -2.59%

CNC(=O)[C@H]1C[C@H]2OCC[C@H]2N(Cc2cccc3ccccc23)C1
cytotoxicity at 10 µM: 7.67%

O=C(CCN1C[C@H]2CC[C@@H]1C2)N1CCN(c2cccc(Cl)c2)C(=O)C1
cytotoxicity at 10 µM: 1.4%

From ChEMBL document CHEMBL4513216, “Probing the Open Global Health Chemical Diversity Library for Multistage-Active Starting Points for Next-Generation Antimalarials” (ACS Infect Dis, 2020)
